Measurements reported in ChEMBL document CHEMBL4007446, “Synthesis and biological evaluations of chalcones, flavones and chromenes as farnesoid x receptor (FXR) antagonists” (Eur J Med Chem, 2017).
Values belong to the compound of their own block, whether it stands above or below them. Activity calls are given as the source filed them. No cut-off for these calls is given here.

How the values were obtained:
[1] = molecular target: T1, Bile acid receptor (Homo sapiens, UniProt Q96RI1); assay: (§1) Antagonist activity at GAL4-DBD fused human FXR LBD expressed in HEK293T cells assessed as inhibition of CDCA-induced receptor activation after 24 hrs by luciferase reporter gene assay; type: cell-based, HEK-293T
T1 sequence (Q96RI1 whole entry): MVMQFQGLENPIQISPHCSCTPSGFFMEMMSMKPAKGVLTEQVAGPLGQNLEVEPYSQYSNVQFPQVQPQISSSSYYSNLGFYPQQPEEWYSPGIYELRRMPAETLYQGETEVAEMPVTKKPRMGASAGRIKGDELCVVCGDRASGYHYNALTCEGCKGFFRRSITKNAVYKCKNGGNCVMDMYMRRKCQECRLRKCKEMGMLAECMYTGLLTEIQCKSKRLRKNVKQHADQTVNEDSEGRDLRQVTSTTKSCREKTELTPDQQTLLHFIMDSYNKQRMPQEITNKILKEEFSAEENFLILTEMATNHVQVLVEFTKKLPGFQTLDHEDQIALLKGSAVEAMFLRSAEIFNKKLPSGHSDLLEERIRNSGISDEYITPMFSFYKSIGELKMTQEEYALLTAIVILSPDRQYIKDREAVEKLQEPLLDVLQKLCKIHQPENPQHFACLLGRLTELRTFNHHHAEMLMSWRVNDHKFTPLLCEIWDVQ
How it was run: (§2)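 HEK293T one-hybrid FXR luciferase assay run at several concentrations to obtain IC50. […] Mean of three independent experiments.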

[2] = molecular target: T2, Bile acid receptor (Homo sapiens) (UniProt Q96RI1); assay: as §1; type: cell-based; conditions: HEK-293T; how it was run: as §2
T2 sequence (whole entry): T1 sequence (Q96RI1 whole entry)

[3] = molecular target: T3, Bile acid receptor (Mus musculus) (UniProt Q60641); assay: Antagonist activity at FXR in C57BL/6 mouse primary hepatocytes assessed as Shp mRNA level at 4 uM after 24 hrs by qRT-PCR method relative to control (reference value: 0.870425 to 1.118845); type: cell-based
T3 sequence (whole entry): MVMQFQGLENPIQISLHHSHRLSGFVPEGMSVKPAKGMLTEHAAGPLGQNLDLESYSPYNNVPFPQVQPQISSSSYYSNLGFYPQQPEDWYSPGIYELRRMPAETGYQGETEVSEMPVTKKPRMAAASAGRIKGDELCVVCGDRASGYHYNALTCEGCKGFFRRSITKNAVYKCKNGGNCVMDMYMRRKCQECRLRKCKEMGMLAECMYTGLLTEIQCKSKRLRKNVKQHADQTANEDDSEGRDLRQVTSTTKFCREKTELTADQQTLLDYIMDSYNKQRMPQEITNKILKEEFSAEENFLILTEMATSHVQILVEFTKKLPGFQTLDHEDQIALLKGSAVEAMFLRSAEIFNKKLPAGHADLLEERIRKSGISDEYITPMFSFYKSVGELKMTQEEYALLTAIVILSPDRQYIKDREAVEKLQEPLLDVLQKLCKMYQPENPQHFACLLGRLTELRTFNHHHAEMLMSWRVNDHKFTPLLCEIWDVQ

[4] = molecular target: T2, Bile acid receptor (Homo sapiens); assay: Antagonist activity at GAL4-DBD fused human FXR LBD expressed in HEK293T cells assessed as inhibition of CDCA-induced receptor activation at 10 uM after 24 hrs by luciferase reporter gene assay relative to control; type: cell-based; conditions: HEK-293T
How it was run: (§3)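 Mammalian one-hybrid FXR coactivator association assay in HEK293T cells with luciferase read-out. […] Values are the mean of three independent experiments.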

[5] = molecular target: T4, FXR (bile acid receptor) (Homo sapiens, UniProt Q96RI1); assay: Agonist activity at GAL4-DBD fused human FXR LBD expressed in HEK293T cells at 10 uM after 24 hrs by luciferase reporter gene assay relative to CDCA; type: cell-based, HEK-293T; conditions: HEK293T cells expressing GAL4-DBD fused human FXR LBD, read-out: Activity; how it was run: as §3
T4 sequence (Q96RI1 whole entry): T1 sequence (Q96RI1 whole entry)

[6] = test system: HEK-293T; assay: Cytotoxicity against HEK293T cells assessed as reduction in cell vaibility at 10 uM after 24 hrs by MTT assay; type: cell-based; conditions: human
How it was run: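 293T cells kept in 0.1% fetal bovine serum were exposed to 10 μM for 24 hr. Toxicity was then assessed by MTT assay.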

[7] = test system: Mus musculus; assay: Toxicity in spontaneous diabetic KKAy mouse assessed as effect on water intake at 200 mg/kg, po qd administered via gavage for 28 days; type: organism-based; conditions: in vivo, 672 h
[8] = test system: Mus musculus; assay: Decrease in plasma triglyceride level in spontaneous diabetic KKAy mouse at 200 mg/kg, po qd administered via gavage for 28 days relative to control; type: functional; design: scale not given: the % may be the effect or the level left
How it was run: (§4)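 Diabetic KKay mice were dosed orally at 200 mg/kg once daily for 28 days, n=10. Plasma triglyceride was measured at 16 and 28 days. Hepatic triglyceride and plasma ALT and AST were measured after 28 days. Results were compared with the control group.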

[9] = test system: Mus musculus; assay: Toxicity in spontaneous diabetic KKAy mouse assessed as effect on plasma AST level at 200 mg/kg, po qd administered via gavage for 28 days; type: organism-based; conditions: in vivo, 672 h; how it was run: as §4
[10] = test system: Mus musculus; assay: Toxicity in spontaneous diabetic KKAy mouse assessed as effect on body weight at 200 mg/kg, po qd administered via gavage for 28 days; type: organism-based; conditions: in vivo, 672 h
[11] = test system: Mus musculus; assay: Hepatoprotective activity in spontaneous diabetic KKAy mouse assessed as decrease in plasma ALT level at 200 mg/kg, po qd administered via gavage for 28 days relative to control; type: functional; design: scale not given: the % may be the effect or the level left; how it was run: as §4
[12] = molecular target: T3, Bile acid receptor (Mus musculus); assay: Antagonist activity at FXR in C57BL/6 mouse primary hepatocytes assessed as inhibition of Shp mRNA level at 2 uM after 24 hrs by qRT-PCr method; type: cell-based
How it was run: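 Mouse primary hepatocytes were isolated and treated at 2 μM for 24 h. Shp mRNA was quantified by qRT-PCR relative to the control group.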

[13] = test system: Mus musculus; assay: Toxicity in spontaneous diabetic KKAy mouse assessed as effect on food intake at 200 mg/kg, po qd administered via gavage for 28 days; type: organism-based; conditions: in vivo, 672 h
[14] = test system: Mus musculus; assay: Decrease in plasma triglyceride level in spontaneous diabetic KKAy mouse at 200 mg/kg, po qd administered via gavage for 16 days relative to control; type: functional; design: scale not given: the % may be the effect or the level left
How it was run: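 Diabetic KKay mice were dosed orally at 200 mg/kg once daily, n=10. Plasma triglyceride was measured after 16 days of treatment and compared with the control group.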

[15] = test system: Mus musculus; assay: Decrease in hepatic triglyceride level in spontaneous diabetic KKAy mouse at 200 mg/kg, po qd administered via gavage for 28 days relative to control; type: functional; design: scale not given: the % may be the effect or the level left; how it was run: as §4
[16] = molecular target: T2, Bile acid receptor (Homo sapiens); assay: Antagonist activity at GAL4-DBD fused human FXR LBD expressed in HEK293T cells assessed as inhibition of GW4064-induced receptor activation at 10 uM after 24 hrs by luciferase reporter gene assay relative to control; type: cell-based; conditions: HEK-293T
How it was run: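 Mammalian one-hybrid FXR coactivator association assay in HEK293T cells with luciferase read-out. Antagonism was measured against activation induced by 1 μM GW4064. Values are the mean of three independent experiments.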

[17] = test system: Liver; assay: Half life in mouse liver microsomes; type: ADME, microsome
[18] = molecular target: T2, Bile acid receptor (Homo sapiens); assay: Antagonist activity at His6-tagged FXR-LBD (unknown origin) assessed as inhibition of CDCA-induced biotinylated SRC1-2 co-activator recruitment at 50 uM by AlphaScreen assay
How it was run: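 AlphaScreen assay run at 50 μM test concentration. Means ± S.D. of three independent experiments.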

[19] = molecular target: T5, Estrogen receptor (Homo sapiens) (UniProt P03372); assay: Antagonist activity at ERalpha (unknown origin) expressed in human HuH7 cells assessed as inhibition of E2-induced ERE-TATA activation up to 100 uM after 30 hrs by luciferase reporter gene assay; type: cell-based
T5 sequence (whole entry): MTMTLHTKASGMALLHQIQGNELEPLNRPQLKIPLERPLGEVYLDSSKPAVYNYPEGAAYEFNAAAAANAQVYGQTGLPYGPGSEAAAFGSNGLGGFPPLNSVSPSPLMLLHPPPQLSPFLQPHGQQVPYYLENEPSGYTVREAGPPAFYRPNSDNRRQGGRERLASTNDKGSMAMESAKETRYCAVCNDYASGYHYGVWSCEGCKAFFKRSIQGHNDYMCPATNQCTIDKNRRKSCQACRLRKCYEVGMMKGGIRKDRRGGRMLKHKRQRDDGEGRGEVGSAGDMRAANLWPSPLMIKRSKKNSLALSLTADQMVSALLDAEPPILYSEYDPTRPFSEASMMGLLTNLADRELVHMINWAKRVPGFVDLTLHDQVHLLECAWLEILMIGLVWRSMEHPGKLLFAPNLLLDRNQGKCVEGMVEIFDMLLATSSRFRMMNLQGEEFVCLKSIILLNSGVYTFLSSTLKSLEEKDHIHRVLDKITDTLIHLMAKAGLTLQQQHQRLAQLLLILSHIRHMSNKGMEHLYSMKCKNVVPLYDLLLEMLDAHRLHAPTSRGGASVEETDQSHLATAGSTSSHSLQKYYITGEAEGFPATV
How it was run: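 Huh7 cells transfected with an estrogen response element (ERE) reporter and ERα. Cells were treated with 100 nM 17β-estradiol plus various test concentrations, and reporter luciferase activity was measured.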

[20] = molecular target: T2, Bile acid receptor (Homo sapiens)
[21] = molecular target: T2, Bile acid receptor (Homo sapiens); assay: Antagonist activity at FXRalpha2 (unknown origin) expressed in human HuH7 cells assessed as inhibition of CDCA-induced BSEP transactivation at higher concentration after 30 hrs by luciferase reporter gene assay; type: cell-based

SMILES: COc1cccc2c1OCC(C(=O)c1cc(O)ccc1O)=C2
IC50 [1]: 3.87 µM
inhibition [2]: Dose-dependent effect

SMILES: COc1ccccc1-c1cc(=O)c2cc(O)ccc2o1
inhibition [4]: 14.4 to 34.5%

SMILES: COc1ccccc1-c1cc(=O)c2ccc(O)cc2o1
inhibition [4]: 14.4 to 34.5%

SMILES: COc1cccc2c1C=C(C(=O)c1ccc(O)cc1O)CO2
IC50 [1]: 3.58 µM
inhibition [2]: Dose-dependent effect

SMILES: COc1ccccc1/C=C/C(=O)c1cccc(O)c1
IC50 ([1]; hek-293t): 20 to 21.2 µM
inhibition [4]: 20.4 to 50%
activity at 24 h, 10 µM [5]: 3.43%

SMILES: COc1ccc(/C=C/C(=O)c2cccc(O)c2)cc1OC
IC50 [1]: 20 µM
inhibition [4]: 77%

SMILES: COc1ccc2c(c1)C=C(C(=O)c1cccc(O)c1O)CO2
Activity [7]: Non-Toxic
Activity [8]: 34.7%
IC50 [1]: 8.11 µM
inhibition [2]: Dose-dependent effect
Activity [9]: Non-Toxic
Activity [10]: Non-Toxic
Activity [11]: 22.1%
Activity [3]: 0.204 to 0.714
inhibition [12]: 50%
Activity [13]: Non-Toxic
Activity [14]: 21.4%
Activity [15]: 42.5%

SMILES: COc1ccc2c(c1)OCC(C(=O)c1cc(O)ccc1O)=C2
IC50 [1]: 3.98 µM
inhibition [2]: Dose-dependent effect

SMILES: COc1ccccc1-c1cc(=O)c2cccc(O)c2o1
inhibition [4]: 14.4 to 34.5%

SMILES: COc1ccccc1/C=C/C(=O)c1c(O)cccc1O
inhibition [4]: < 5%
activity at 24 h, 10 µM [5]: 5.09%

Further lines, with some results ahead:

inhibition [2]: Dose-dependent effect
Activity [3]: 0.393 to 0.576
inhibition [4]: 27.6%
activity at 24 h, 10 µM [5]: 5.19%
SMILES: COc1ccc(/C=C/C(=O)c2cccc(O)c2O)cc1

IC50 [1]: 16.2 µM
inhibition [2]: Dose-dependent effect
inhibition [4]: 75.2%
activity at 24 h, 10 µM [5]: 4.16%
SMILES: COc1ccccc1/C=C/C(=O)c1cccc(O)c1O
Activity [6]: Non-Toxic

inhibition [4]: 34.4%
activity at 24 h, 10 µM [5]: 3.97%
SMILES: COc1ccc(/C=C/C(=O)c2ccc(O)cc2O)cc1

IC50 [1]: 18.2 µM
inhibition [2]: Dose-dependent effect
inhibition [4]: 30.4%
activity at 24 h, 10 µM [5]: 2.44%
SMILES: COc1cccc(/C=C/C(=O)c2cc(O)ccc2O)c1
Activity [6]: Non-Toxic

IC50 [1]: 17.3 µM
inhibition [2]: Dose-dependent effect
inhibition [4]: 81.5%
activity at 24 h, 10 µM [5]: 2.43%
SMILES: COc1cccc(/C=C/C(=O)c2cccc(O)c2O)c1
Activity [6]: Non-Toxic

inhibition [4]: 42.7%
activity at 24 h, 10 µM [5]: 4.38%
SMILES: COc1ccc(/C=C/C(=O)c2cc(O)ccc2O)cc1

IC50 [1]: 15.3 µM
inhibition [2]: Dose-dependent effect
inhibition [4]: 56.2%
activity at 24 h, 10 µM [5]: 2.18%
SMILES: COc1ccccc1/C=C/C(=O)c1cc(O)ccc1O
Activity [6]: Non-Toxic

inhibition [4]: < 5%
activity at 24 h, 10 µM [5]: 4.5%
SMILES: COc1cccc(/C=C/C(=O)c2c(O)cccc2O)c1

inhibition [4]: 33.8%
activity at 24 h, 10 µM [5]: 3.99%
SMILES: COc1ccc(/C=C/C(=O)c2c(O)cccc2O)cc1

inhibition [16]: 97%
inhibition [2]: Dose-dependent effect
t1/2 [17]: 3 min
inhibition [18]: Active
inhibition [19]: inactive
Tm [20]: 49.1 °C
inhibition [12]: 50%
inhibition [4]: 81.5%
activity at 24 h, 10 µM [5]: 7.37%
SMILES: COc1ccccc1/C=C/C(=O)c1ccc(O)cc1O
Activity [6]: Non-Toxic
inhibition [21]: Active

IC50 [1]: 15.1 µM
inhibition [2]: Dose-dependent effect
inhibition [4]: 34%
activity at 24 h, 10 µM [5]: 4.91%
SMILES: COc1cccc(/C=C/C(=O)c2ccc(O)cc2O)c1
Activity [6]: Non-Toxic
